The subject of one test is Calf thymus DNA. As to the kind of experiment: Binding affinity to calf thymus DNA assessed as change in melting temperature relative to control. Type of test: nucleic-acid assay. To be noted: Bos taurus.
The nature of test [1]: Inhibition of Escherichia coli DNA topoisomerase-1 using supercoiled pBAD-GFPuv plasmid DNA as substrate assessed as prevention of supercoiled DNA template from relaxation after 15 mins by agarose gel electrophoresis.
The subject of test [2] is Escherichia coli. In words: Antibacterial activity against Escherichia coli ATCC 25922 after 24 hrs by microbroth dilution method. Particulars: ATCC 25922, 24 h. Type of test: functional. An outline of the steps: (§1)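 Organisms were grown to log phase in Mueller-Hinton broth at 37 °C with shaking. They were pelleted, resuspended in 0.85% saline to OD625 0.1, and dispensed at a final 5×10^5 CFU/mL per CLSI microbroth dilution. Plates were run in triplicate and incubated 24 h at 37 °C, then OD625 was read. MIC was the lowest concentration giving complete growth inhibition versus untreated controls.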
On the technique in general: Dilution methods test growth across graded concentrations, often in twofold steps.

For test [3], the target named is T1, DNA gyrase (Escherichia coli) (UniProt P0AES6+P0AES4). In words: Inhibition of Escherichia coli DNA gyrase using relaxed pBAD-GFPuv plasmid DNA as substrate at 1 to 10 uM after 30 mins by agarose gel electrophoresis. Type of test: protein-complex assay.
Test [4] relates to Staphylococcus aureus. As to the kind of experiment: Antibacterial activity against Staphylococcus aureus ATCC 29213 after 24 hrs by microbroth dilution method. Type of test: functional. To be noted: ATCC 29213, 24 h. Summed up: as §1
The subject of test [5] is Escherichia coli. In words: Antibacterial activity against Escherichia coli K-12 after 24 hrs by microbroth dilution method. Type of test: functional. Particulars: K-12, 24 h. An outline of the steps:
as §1

In test [6] the test system is Staphylococcus aureus. As to the kind of experiment: Antibacterial activity against Staphylococcus aureus ATCC 33591 after 24 hrs by microbroth dilution method. Type of test: functional. To be noted: ATCC 33591, 24 h. An outline of the steps: as §1
Test [7] is described as follows: Binding affinity to dA60.dT60 DNA (unknown origin) assessed as change in melting temperature at 10 uM by UV-Vis spectrophotometric analysis. An outline of the steps:
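Preformed dA60·dT60 duplex (equimolar strands heated 95 °C 15 min in 10 mM sodium cacodylate, 0.1 mM EDTA, 100 mM NaCl, pH 7.0, slowly cooled) at 1 µM duplex with 10 µM ligand (diluted from DMSO stock). Absorbance melting in 1 cm quartz cells, heating 0.2 °C/min, data every 1.0 °C; Tm shift versus ligand-free duplex.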

The next test concerns Enterococcus faecalis. As to the kind of experiment: Antibacterial activity against Enterococcus faecalis ATCC 29212 after 24 hrs by microbroth dilution method. Type of test: functional. Particulars: ATCC 29212, 24 h. Summed up: as §1
For test [8], the target named is T2, DNA topoisomerase 1 (Homo sapiens) (UniProt P11387).
T2 sequence (whole entry): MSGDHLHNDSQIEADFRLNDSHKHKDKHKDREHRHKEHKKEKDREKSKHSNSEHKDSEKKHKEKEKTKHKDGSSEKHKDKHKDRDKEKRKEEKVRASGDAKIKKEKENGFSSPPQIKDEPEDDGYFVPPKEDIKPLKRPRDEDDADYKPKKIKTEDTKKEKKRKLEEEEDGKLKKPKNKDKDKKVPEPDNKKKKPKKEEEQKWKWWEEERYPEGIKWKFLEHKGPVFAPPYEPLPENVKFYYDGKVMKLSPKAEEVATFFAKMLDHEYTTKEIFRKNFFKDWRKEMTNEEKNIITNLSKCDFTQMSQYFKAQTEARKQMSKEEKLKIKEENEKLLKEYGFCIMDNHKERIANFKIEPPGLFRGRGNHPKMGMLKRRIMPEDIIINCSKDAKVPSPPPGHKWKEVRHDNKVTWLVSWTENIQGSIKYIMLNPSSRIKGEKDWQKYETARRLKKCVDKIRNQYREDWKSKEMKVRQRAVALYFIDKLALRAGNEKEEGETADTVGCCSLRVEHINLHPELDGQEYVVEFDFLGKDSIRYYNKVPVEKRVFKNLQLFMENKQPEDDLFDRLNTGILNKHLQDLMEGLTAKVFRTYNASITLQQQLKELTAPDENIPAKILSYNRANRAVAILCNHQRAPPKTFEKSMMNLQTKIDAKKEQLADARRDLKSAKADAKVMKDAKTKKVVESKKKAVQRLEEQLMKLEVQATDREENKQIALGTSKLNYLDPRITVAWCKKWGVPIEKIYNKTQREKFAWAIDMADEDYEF
In words: Inhibition of human DNA topoisomerase-1 using supercoiled pBAD-GFPuv plasmid DNA as substrate assessed as prevention of supercoiled DNA template from relaxation at 50 uM after 30 mins by agarose gel electrophoresis relative to control. Summed up:
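Human topoisomerase I (2 units) was incubated with 250 ng supercoiled pBAD-GFPuv in 20 mM Tris-HCl pH 7.9, 50 mM KAc, 10 mM Mg(Ac)2, 1 mM DTT and 1 µg/ml BSA, with compound at 10 or 50 µM, for 30 min at 37 °C. After a phenol stop, DNA was resolved on 1% agarose without chloroquine beside a relaxed plasmid marker and stained with ethidium bromide.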

For the next test, the system named is DU-145. In words: Cytotoxicity against human DU145 cells after 48 hrs by sulforhodamine B assay. Type of test: cell-based. To be noted: DU-145, 48 h. Summed up: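 DU145 cells were seeded and allowed 24 h to resume growth at 37 °C, 5% CO2. They were treated in triplicate at final 20, 10, 5, 2.5, 1.25, 0.625 and 0.0625 µM for 48 h, alongside untreated and media-only wells. Cells were fixed with cold TCA (16% final) and stained with sulforhodamine B in 1% acetic acid. Bound dye was solubilized in 10 mM Tris base and read at 560 nm to give IC50.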
For orientation: The SRB assay estimates cell density from bound dye.

Test [9] concerns the target T1, DNA gyrase (Escherichia coli). In words: Inhibition of Escherichia coli DNA gyrase using relaxed pBAD-GFPuv plasmid DNA as substrate at 1 to 50 uM after 30 mins by agarose gel electrophoresis. Type of test: protein-complex assay.
The test system of a further test is Pseudomonas aeruginosa. As to the kind of experiment: Antibacterial activity against Pseudomonas aeruginosa ATCC 27853 after 24 hrs by microbroth dilution method. Type of test: functional. To be noted: ATCC 27853, 24 h. An outline of the steps:
as §1

The target in the next test is T3, DNA topoisomerase 1 (Homo sapiens, UniProt P11387).
T3 sequence (P11387 whole entry): T2 sequence (whole entry)
As to the kind of experiment: Inhibition of human DNA topoisomerase-1 using supercoiled pBAD-GFPuv plasmid DNA as substrate assessed as prevention of supercoiled DNA template from relaxation after 30 mins by agarose gel electrophoresis. Summed up:
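Compound at 5–50 µM final; 30 min at 37 °C, phenol stop. Read on 1% agarose/TAE gel with ethidium stain. IC50 = concentration at 50% (−) supercoiled DNA by densitometry; mean of ≥3 determinations.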

In test [10] the target is DNA topoisomerase 2-alpha (Homo sapiens, UniProt P11388). In words: Inhibition of human DNA topoisomerase-2 using supercoiled pBAD-GFPuv plasmid DNA as substrate assessed as prevention of supercoiled DNA template from relaxation after 30 mins by agarose gel electrophoresis. Summed up:
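Compound at 5–50 µM final; 30 min at 37 °C, phenol stop. Read on 1% agarose/TAE gel with ethidium stain. IC50 = concentration at 50% (−) supercoiled DNA by band intensity; mean of ≥3 determinations.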

Test [11] can be described thus: Inhibition of Escherichia coli DNA topoisomerase-1 using supercoiled pBAD/Thio plasmid DNA as substrate assessed as prevention of supercoiled DNA from relaxation after 30 mins by agarose gel electrophoresis.

The text below walks through data of ChEMBL document CHEMBL3580637, “Selective Inhibition of Bacterial Topoisomerase I by alkynyl-bisbenzimidazoles” (Medchemcomm, 2014).

Converted amounts (≈) assume the structure as drawn. The source made the active and inactive calls. No cut-off for these calls is given here.

Chain of DNA topoisomerase 2-alpha (P11388 whole entry): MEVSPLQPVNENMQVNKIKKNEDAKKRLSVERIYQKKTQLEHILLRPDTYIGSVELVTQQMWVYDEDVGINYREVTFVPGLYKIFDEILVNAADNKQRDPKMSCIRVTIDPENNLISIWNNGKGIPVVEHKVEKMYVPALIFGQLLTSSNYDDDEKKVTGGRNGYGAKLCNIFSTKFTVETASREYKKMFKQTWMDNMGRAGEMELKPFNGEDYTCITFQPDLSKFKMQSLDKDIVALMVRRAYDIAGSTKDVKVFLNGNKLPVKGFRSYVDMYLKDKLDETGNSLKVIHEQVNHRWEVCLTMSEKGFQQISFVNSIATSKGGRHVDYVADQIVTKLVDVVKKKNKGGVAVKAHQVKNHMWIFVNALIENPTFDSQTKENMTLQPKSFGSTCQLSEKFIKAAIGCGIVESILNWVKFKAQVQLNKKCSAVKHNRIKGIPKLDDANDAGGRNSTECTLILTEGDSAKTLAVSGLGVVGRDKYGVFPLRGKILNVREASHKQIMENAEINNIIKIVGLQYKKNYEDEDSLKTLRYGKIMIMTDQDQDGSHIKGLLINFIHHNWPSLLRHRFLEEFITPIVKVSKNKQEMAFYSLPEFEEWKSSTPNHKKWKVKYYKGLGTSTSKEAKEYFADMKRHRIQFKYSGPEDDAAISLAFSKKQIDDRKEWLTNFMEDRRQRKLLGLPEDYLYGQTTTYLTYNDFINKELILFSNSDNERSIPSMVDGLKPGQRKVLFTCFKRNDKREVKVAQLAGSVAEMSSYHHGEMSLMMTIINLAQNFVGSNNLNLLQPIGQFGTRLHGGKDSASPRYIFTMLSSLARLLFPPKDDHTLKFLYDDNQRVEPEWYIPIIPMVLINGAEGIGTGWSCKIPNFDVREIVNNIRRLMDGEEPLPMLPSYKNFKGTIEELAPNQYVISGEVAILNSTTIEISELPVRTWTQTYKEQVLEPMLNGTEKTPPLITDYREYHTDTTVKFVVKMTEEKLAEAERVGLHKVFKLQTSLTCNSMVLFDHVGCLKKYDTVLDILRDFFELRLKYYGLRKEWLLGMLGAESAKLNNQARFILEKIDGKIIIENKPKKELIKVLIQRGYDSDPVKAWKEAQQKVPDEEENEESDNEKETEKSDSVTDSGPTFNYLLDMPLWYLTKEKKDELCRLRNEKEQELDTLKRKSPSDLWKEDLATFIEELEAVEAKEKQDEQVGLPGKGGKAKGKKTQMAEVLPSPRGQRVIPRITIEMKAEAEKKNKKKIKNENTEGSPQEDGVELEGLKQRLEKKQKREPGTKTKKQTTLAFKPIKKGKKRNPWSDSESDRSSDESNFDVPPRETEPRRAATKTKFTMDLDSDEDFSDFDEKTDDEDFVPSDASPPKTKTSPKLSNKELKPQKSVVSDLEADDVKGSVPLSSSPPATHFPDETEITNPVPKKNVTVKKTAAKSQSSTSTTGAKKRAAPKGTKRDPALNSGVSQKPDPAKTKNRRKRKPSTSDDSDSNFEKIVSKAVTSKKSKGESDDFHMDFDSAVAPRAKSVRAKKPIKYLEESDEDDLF

For orientation: ΔTm means the change in melting temperature against a reference sample. A word on the IC50: it is the concentration at which inhibition is half-maximal. Broadly, the MIC is the lowest concentration that inhibits growth of the organism. As usually defined, the inhibition is the drop in the measured response relative to a control, in per cent. Regarding `C#CCOc1ccc(-c2nc3ccc(-c4nc5ccc(N6CCN(C)CC6)cc5[nH]4)cc3[nH]2)cc1`, the thermal shift (ΔTm) with Calf thymus DNA is 1 °C; in test [7], 22.9 °C. For the same molecule, the IC50 in test [1] worked out at 5.5 µM. Besides, the MIC with Escherichia coli [2] is 8 mg/L (≈ 17.3 µM); in the test on Staphylococcus aureus [4], 2 mg/L (≈ 4.32 µM); against Escherichia coli [5], 8 mg/L (≈ 17.3 µM); in the test with Staphylococcus aureus [6] it was 2 mg/L (≈ 4.32 µM); with Enterococcus faecalis it was 16 mg/L (≈ 34.6 µM). Moreover, the inhibition result in test [3] is “inactive”. Moreover, the inhibition in test [8] worked out at 70%.
For the molecule `C#CCCCCCCCCCOc1ccc(-c2nc3ccc(-c4nc5ccc(N6CCN(C)CC6)cc5[nH]4)cc3[nH]2)cc1`, the thermal shift (ΔTm) was 1 °C in the test with Calf thymus DNA and 8 °C in test [7]. Also, the half-maximal inhibitory concentration (IC50) in [1] was 2.47 µM; in the test with DU-145, over 10 µM. The values for the MIC with Escherichia coli [5] and against Enterococcus faecalis were 8 mg/L (≈ 13.9 µM) and 16 mg/L (≈ 27.8 µM), respectively. The inhibition entry in test [9] was “inactive”. Further, in test [8], the inhibition is 5%.
Take `C#CCCCCOc1ccc(-c2nc3ccc(-c4nc5ccc(N6CCN(C)CC6)cc5[nH]4)cc3[nH]2)cc1`: the ΔTm was determined as 1 °C with Calf thymus DNA and 20.9 °C in test [7]. Besides, the IC50 in test [1] came to 4.57 µM; in the test on DU-145, 2.12 µM. Also, the MIC in the test with Escherichia coli [2] came to 8 mg/L (≈ 15.9 µM); in the test on Staphylococcus aureus [4] it was 2 mg/L (≈ 3.96 µM); against Escherichia coli [5], 8 mg/L (≈ 15.9 µM); with Pseudomonas aeruginosa, 16 mg/L (≈ 31.7 µM); in the test with Staphylococcus aureus [6], 2 mg/L (≈ 3.96 µM); in the test with Enterococcus faecalis it was 4 mg/L (≈ 7.93 µM). Moreover, the inhibition result in test [9] is “inactive”. Further, the inhibition in test [8] amounted to 5%.
`CCOc1ccc(-c2nc3cc(-c4nc5cc(N6CCN(C)CC6)ccc5[nH]4)ccc3[nH]2)cc1`: the IC50 in test [1] is 29.8 µM; in the test on DU-145, 4.25 µM; at DNA topoisomerase 1, over 50 µM. The MIC against Escherichia coli [2] turned out to be 8 mg/L (≈ 17.7 µM); with Staphylococcus aureus [4], 2 mg/L (≈ 4.42 µM); against Staphylococcus aureus [6] it was 2 mg/L (≈ 4.42 µM); in the test on Enterococcus faecalis, 16 mg/L (≈ 35.4 µM). The ΔTm in test [7] came to 24.1 °C.
As for `CN1CCN(c2ccc3[nH]c(-c4ccc5[nH]c(-c6ccc(O)cc6)nc5c4)nc3c2)CC1` [HOECHST 33258], the IC50 worked out at 19.5 µM in test [1], 28.9 µM in test [10] and 22.9 µM at DNA topoisomerase 1. The results for the minimal inhibitory concentration (MIC) in the test on Staphylococcus aureus [4], in the test on Staphylococcus aureus [6] and against Enterococcus faecalis were at least 32 mg/L, 16 mg/L (≈ 37.7 µM) and 16 mg/L (≈ 37.7 µM), respectively. For the same molecule, the ΔTm in [7] is 24.6 °C. The inhibition entry in test [9] is “inactive”.
With `COc1ccc(-c2nc3cc(-c4nc5cc(N6CCN(C)CC6)ccc5[nH]4)ccc3[nH]2)cc1OC`, the IC50 in [11] was found to be 3.8 µM.
Consider `C#CCOCCCCOc1ccc(-c2nc3ccc(-c4nc5ccc(N6CCN(C)CC6)cc5[nH]4)cc3[nH]2)cc1`, for which the ΔTm with Calf thymus DNA came out at 1 °C; in test [7], 23.4 °C. Besides, in test [1], the IC50 was 6.63 µM. The MIC in the test on Escherichia coli [2] stood at 8 mg/L (≈ 15 µM); with Staphylococcus aureus [4] it was 2 mg/L (≈ 3.74 µM); in the test with Escherichia coli [5] it was 8 mg/L (≈ 15 µM); in the test with Pseudomonas aeruginosa it was 16 mg/L (≈ 29.9 µM); against Staphylococcus aureus [6], 2 mg/L (≈ 3.74 µM). Moreover, in test [9], the inhibition result was “inactive”. For the same molecule, the inhibition in [8] was found to be 5%.
